Laboratory results as given in ChEMBL document CHEMBL3525971 (Drug Metab Dispos, 2011).

Key:
[1] = Biliary excretion in castrated pig assessed as fraction of the dose excreted at 0.8 mg/kg administered as intrajejunal dose measured during 6 hrs sampling by UPLC-tandem mass spectrometry; format: ADME, organism-based, Sus scrofa; set-up: dose 0.8 mg/kg; conditions: male, bile, read-out: Drug excretion
[2] = AUC (0 to 6 hrs) in castrated pig plasma withdrawn from hepatic vein at 0.2 mg/kg, iv by UPLC-tandem mass spectrometry; format: ADME, organism-based, Sus scrofa; set-up: time < 6 hr, dose 0.2 mg/kg, route intravenous; conditions: male
Method in brief: (§1)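 Where ketoconazole was co-dosed, it was given at 10 mg/kg at the same jejunal site 20 min before. Plasma protein-precipitated with acetonitrile and analysed by UPLC-MS/MS (finasteride-d9). AUC0-6h, Cmax and t1/2 (ln2/λz) were derived by non- or compartmental analysis.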

[3] = Biliary excretion in castrated pig assessed as unchanged drug level at 0.8 mg/kg administered as intrajejunal dose 20 mins after ketoconazole administration measured during 6 hrs sampling by UPLC-tandem mass spectrometry; format: ADME, organism-based, Sus scrofa, Bile; set-up: dose 0.8 mg/kg; conditions: in vivo, other
[4] = AUC (0 to 6 hrs) in castrated pig plasma withdrawn from femoral vein at 0.8 mg/kg administered as intrajejunal dose 20 mins after ketoconazole administration by UPLC-tandem mass spectrometry; format: ADME, organism-based, Sus scrofa; set-up: time < 6 hr, dose 0.8 mg/kg; conditions: male; method in brief: as §1
[5] = Drug excretion in castrated pig urine assessed as omega-hydroxy finasteride metabolite formation by UPLC-tandem mass spectrometry; format: ADME, tissue-based, Sus scrofa
[6] = Ratio of AUC in bile to plasma withdrawn from portal vein in castrated pig at 0.8 mg/kg administered as intrajejunal dose by UPLC-tandem mass spectrometry; format: ADME, organism-based, Sus scrofa; set-up: dose 0.8 mg/kg; conditions: male, read-out: Ratio AUC
Method in brief: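 Bile collected 0-6 h and weighed; portal and hepatic vein plasma sampled. UPLC-MS/MS quantification against finasteride-d9 in SRM mode. Bile/plasma AUC ratio calculated per vein.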

[7] = Biliary excretion in castrated pig assessed as unchanged drug level at 0.2 mg/kg, iv measured during 6 hrs sampling by UPLC-tandem mass spectrometry; format: ADME, organism-based, Sus scrofa, Bile; set-up: dose 0.2 mg/kg, route intravenous; conditions: in vivo
[8] = Tmax in castrated pig plasma withdrawn from hepatic vein at 0.8 mg/kg administered as intrajejunal dose 20 mins after ketoconazole administration by UPLC-tandem mass spectrometry; format: ADME, organism-based, Sus scrofa; set-up: dose 0.8 mg/kg; conditions: male
Method in brief: (§2)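 Portal, hepatic and femoral vein plasma sampled over 6 h and assayed by UPLC-MS/MS. Tmax read directly from the profiles. Terminal t1/2 calculated as ln2/λz by non- or compartmental analysis; values below LLOQ after Cmax excluded.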

[9] = AUC (0 to 6 hrs) in castrated pig plasma withdrawn from portal vein at 0.2 mg/kg, iv by UPLC-tandem mass spectrometry; format: ADME, organism-based, Sus scrofa; set-up: time < 6 hr, dose 0.2 mg/kg, route intravenous; conditions: male; method in brief: as §1
[10] = Tmax in castrated pig plasma withdrawn from portal vein at 0.8 mg/kg administered as intrajejunal dose by UPLC-tandem mass spectrometry; format: ADME, organism-based, Sus scrofa; set-up: dose 0.8 mg/kg; conditions: male; method in brief: as §2
[11] = Drug excretion in castrated pig urine assessed as fraction of the dose excreted at 0.8 mg/kg administered as intrajejunal dose 20 mins after ketoconazole administration measured during 6 hrs sampling by UPLC-tandem mass spectrometry; format: ADME, organism-based, Sus scrofa; set-up: dose 0.8 mg/kg; conditions: male, read-out: Drug excretion
[12] = AUC (0 to 6 hrs) in castrated pig bile at 0.2 mg/kg, iv by UPLC-tandem mass spectrometry; format: ADME, organism-based, Sus scrofa; set-up: time < 6 hr, dose 0.2 mg/kg, route intravenous; conditions: male
[13] = Ratio of AUC in bile to plasma withdrawn from hepatic vein in castrated pig at 0.2 mg/kg, iv by UPLC-tandem mass spectrometry; format: ADME, organism-based, Sus scrofa; set-up: dose 0.2 mg/kg, route intravenous; conditions: male, read-out: Ratio AUC
Method in brief: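 Bile collected 0-6 h and weighed; portal and hepatic vein plasma sampled. Analytes quantified by UPLC-MS/MS (finasteride-d9 internal standard, SRM). Bile AUC divided by plasma AUC for each vein.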

[14] = Volume of distribution at steady state in castrated pig at 0.2 mg/kg, iv by UPLC-tandem mass spectrometry; format: ADME, organism-based, Sus scrofa; set-up: dose 0.2 mg/kg, route intravenous; conditions: male, in vivo, read-out: Vdss
Method in brief: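 Femoral plasma assayed over 0-6 h by UPLC-MS/MS. CL calculated as dose/AUCVF,0-6h; Vss calculated as MRT × CL, with MRT = AUMC0-6h/AUC0-6h.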

[15] = Biliary excretion in castrated pig assessed as fraction of the dose excreted at 0.8 mg/kg administered as intrajejunal dose 20 mins after ketoconazole administration measured during 6 hrs sampling by UPLC-tandem mass spectrometry; format: ADME, organism-based, Sus scrofa; set-up: dose 0.8 mg/kg; conditions: male, bile, read-out: Drug excretion
[16] = Tmax in castrated pig plasma withdrawn from hepatic vein at 0.8 mg/kg administered as intrajejunal dose by UPLC-tandem mass spectrometry; format: ADME, organism-based, Sus scrofa; set-up: dose 0.8 mg/kg; conditions: male; method in brief: as §2
[17] = AUC (0 to 6 hrs) in castrated pig plasma withdrawn from femoral vein at 0.8 mg/kg administered as intrajejunal dose by UPLC-tandem mass spectrometry; format: ADME, organism-based, Sus scrofa; set-up: time < 6 hr, dose 0.8 mg/kg; conditions: male; method in brief: as §1
[18] = Total plasma clearance in human; format: ADME, organism-based
[19] = AUC (0 to 6 hrs) in castrated pig plasma withdrawn from portal vein at 0.8 mg/kg administered as intrajejunal dose 20 mins after ketoconazole administration by UPLC-tandem mass spectrometry; format: ADME, organism-based, Sus scrofa; set-up: time < 6 hr, dose 0.8 mg/kg; conditions: male; method in brief: as §1
[20] = AUC (0 to 6 hrs) in castrated pig bile at 0.8 mg/kg administered as intrajejunal dose by UPLC-tandem mass spectrometry; format: ADME, organism-based, Sus scrofa; set-up: time < 6 hr, dose 0.8 mg/kg; conditions: male
[21] = Cmax in castrated pig plasma withdrawn from portal vein at 0.8 mg/kg administered as intrajejunal dose by UPLC-tandem mass spectrometry; format: ADME, organism-based, Sus scrofa; set-up: dose 0.8 mg/kg; conditions: male; method in brief: as §1
[22] = Drug excretion in castrated pig urine assessed as unchanged drug level at 0.8 mg/kg administered as intrajejunal dose measured during 6 hrs sampling by UPLC-tandem mass spectrometry; format: ADME, organism-based, Sus scrofa; set-up: dose 0.8 mg/kg; conditions: in vivo, other
[23] = Cmax in castrated pig plasma withdrawn from femoral vein at 0.8 mg/kg administered as intrajejunal dose 20 mins after ketoconazole administration by UPLC-tandem mass spectrometry; format: ADME, organism-based, Sus scrofa; set-up: dose 0.8 mg/kg; conditions: male; method in brief: as §1
[24] = Terminal half life in castrated pig plasma withdrawn from portal vein at 0.8 mg/kg administered as intrajejunal dose 20 mins after ketoconazole administration by UPLC-tandem mass spectrometry; format: ADME, organism-based, Sus scrofa; set-up: dose 0.8 mg/kg; conditions: male, read-out: beta t1/2 (converted); method in brief: as §2
[25] = Cmax in castrated pig plasma withdrawn from portal vein at 0.8 mg/kg administered as intrajejunal dose 20 mins after ketoconazole administration by UPLC-tandem mass spectrometry; format: ADME, organism-based, Sus scrofa; set-up: dose 0.8 mg/kg; conditions: male; method in brief: as §1
[26] = AUC (0 to 6 hrs) in castrated pig plasma withdrawn from portal vein at 0.8 mg/kg administered as intrajejunal dose by UPLC-tandem mass spectrometry; format: ADME, organism-based, Sus scrofa; set-up: time < 6 hr, dose 0.8 mg/kg; conditions: male; method in brief: as §1
[27] = Cmax in castrated pig bile at 0.2 mg/kg, iv by UPLC-tandem mass spectrometry; format: ADME, organism-based, Sus scrofa; set-up: dose 0.2 mg/kg, route intravenous; conditions: male
[28] = Drug excretion in castrated pig bile assessed as omega-hydroxy finasteride metabolite formation by UPLC-tandem mass spectrometry; format: ADME, tissue-based, Sus scrofa
Plasma = experiment: Drug metabolism in castrated pig plasma withdrawn from femoral vein assessed as omega-hydroxy finasteride metabolite formation by UPLC-tandem mass spectrometry; format: ADME, cell-free, Sus scrofa
Method in brief: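 Plasma sampled 0-6 h from portal, hepatic and femoral veins. Analysed by acetonitrile precipitation with finasteride-d9 internal standard, then UPLC-MS/MS in SRM mode, m/z 389.41 → 271.94 for the ω-hydroxy metabolite.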

[29] = Terminal half life in castrated pig plasma withdrawn from femoral vein at 0.8 mg/kg administered as intrajejunal dose 20 mins after ketoconazole administration by UPLC-tandem mass spectrometry; format: ADME, organism-based, Sus scrofa; set-up: dose 0.8 mg/kg; conditions: male, read-out: beta t1/2 (converted); method in brief: as §2
[30] = Apparent biliary clearance in castrated pig at 0.8 mg/kg administered as intrajejunal dose by UPLC-tandem mass spectrometry; format: ADME, organism-based, Sus scrofa, Bile; set-up: dose 0.8 mg/kg; conditions: in vivo, other
[31] = Tmax in castrated pig plasma withdrawn from femoral vein at 0.8 mg/kg administered as intrajejunal dose 20 mins after ketoconazole administration by UPLC-tandem mass spectrometry; format: ADME, organism-based, Sus scrofa; set-up: dose 0.8 mg/kg; conditions: male; method in brief: as §2
Sus scrofa = experiment: Absorption rate constant in castrated pig plasma withdrawn from femoral vein at 0.8 mg/kg administered as intrajejunal dose 20 mins after ketoconazole administration by UPLC-tandem mass spectrometry; format: ADME, organism-based; set-up: dose 0.8 mg/kg; conditions: in vivo, other
[32] = AUC (0 to 6 hrs) in castrated pig plasma withdrawn from hepatic vein at 0.8 mg/kg administered as intrajejunal dose 20 mins after ketoconazole administration by UPLC-tandem mass spectrometry; format: ADME, organism-based, Sus scrofa; set-up: time < 6 hr, dose 0.8 mg/kg; conditions: male; method in brief: as §1

SMILES: CC(C)(C)NC(=O)[C@H]1CC[C@H]2[C@@H]3CC[C@H]4NC(=O)C=C[C@]4(C)[C@H]3CC[C@]12C [FINASTERIDE]
- dose excreted at 6 h [1]: 0.09%
- AUC(0-t) at 6 h [2]: 0.9 µM·h
- Ae [3]: 0.09 µmol
- AUC(0-t) at 6 h [4]: 4.4 µM·h
- Drug excretion [5]: metabolite_not_detected
- Kp [6]: 0.9
- Ae [7]: 0.032 µmol
- Tmax [8]: 1 h
- AUC(0-t) at 6 h [9]: 1.2 µM·h
- Tmax [10]: 0.3 h
- dose excreted [11]: 0.08%
- AUC(0-t) at 6 h [12]: 1.1 µM·h
- Kp [13]: 7
- Vd [14]: 0.99 L/kg
- dose excreted [15]: 0.18%
- Tmax [16]: 0.5 h
- AUC(0-t) at 6 h [17]: 1.7 µM·h
- clearance [18]: 2.33 mL/min/kg
- AUC(0-t) at 6 h [19]: 6.3 µM·h
- AUC(0-t) at 6 h [20]: 2.5 µM·h
- Cmax [21]: 2600 nM
- Ae [22]: 0.01 µmol
- Cmax [23]: 1200 nM
- half-life [24]: 3.9 h
- Cmax [25]: 3100 nM
- AUC(0-t) at 6 h [26]: 2.9 µM·h
- Cmax [27]: 500 nM
- Drug excretion [28]: metabolite_not_detected
- Drug metabolism (Plasma): metabolite_not_detected
- half-life [29]: 4 h
- CL(app) [30]: 0.009 mL/min/kg
- Tmax [31]: 1.5 h
- ka (Sus scrofa): 3 h⁻¹
- AUC(0-t) at 6 h [32]: 4.1 µM·h
